The list is not random: actives were taken first. Their share in the collection is about 2.7%.
S100A4 MyoIIA = inhibitors of human S100A4 binding to myosin IIA peptide; P26447; S100A4/TAMRA-MyoIIA peptide fluorescence polarization; inhibition, % at 10.7 µM; actives 0.14% (n = 360,000);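 active means mean inhibition of at least 70% across replicates, with every replicate also reaching that level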
Target sequence (P26447 whole entry, looked up): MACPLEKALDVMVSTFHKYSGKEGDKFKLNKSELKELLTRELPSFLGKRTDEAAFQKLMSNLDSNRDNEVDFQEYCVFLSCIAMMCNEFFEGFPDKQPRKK
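Material: S100A4 monomer protein | Medium: HEPES pH 7.2 with CaCl2, KCl, NaCl, DTT, Triton | Reagent: Labelled myosin peptide probe, 5 nM | Doses: One dose per compound | Times: 5 min incubation before reading | Benchmarks: Neutral control DMSO, positive control TFP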
CaV13 FRET inh = Primary screen for inhibitors of IQ motif and Ca2+-dependent inactivation inhibitor domain binding in CACNA1D, Förster resonance energy transfer in living cells, …. HEK cells, CFP/YFP FRET ICDI-IQ, plate reader, 10 min; percent FRET-ratio fall versus neutral wells. inhibition, % at 12.3 µM. actives 0.098% (n = 340,000);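 active means mean replicate inhibition of at least 30% and at least 1% of replicates passing that level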;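 further: 0% = median of the neutral control wells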
DENV2 CPE rescue = inhibitors of DENV2 cytopathic effect | DENV2-infected cells, cytopathic effect rescue, plate reader | CPE inhibition, % at 9.99 µM | actives 1.7% (n = 350,000) | AID 651640; in the data active means CPE inhibition above about 20%, passing the limit was not always enough; tested in BHK-21 cells;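 further: 0% = median of neutral control wells and 100% = median of positive control wells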
AF4-AF9 inh = inhibitors of human MLL-AF4/AF9 interaction. AlphaScreen, biotin-AF4 peptide binding to FLAG-AF9. inhibition, % at 10 µM. actives 0.47% (n = 350,000);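 active means every replicate reaching a set inhibition limit, whatever the replicate mean, cut at about 25% in these data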;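 further: 0% = plate neutral control median and 100% = total signal loss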
Target sequence (P42568 whole entry, looked up): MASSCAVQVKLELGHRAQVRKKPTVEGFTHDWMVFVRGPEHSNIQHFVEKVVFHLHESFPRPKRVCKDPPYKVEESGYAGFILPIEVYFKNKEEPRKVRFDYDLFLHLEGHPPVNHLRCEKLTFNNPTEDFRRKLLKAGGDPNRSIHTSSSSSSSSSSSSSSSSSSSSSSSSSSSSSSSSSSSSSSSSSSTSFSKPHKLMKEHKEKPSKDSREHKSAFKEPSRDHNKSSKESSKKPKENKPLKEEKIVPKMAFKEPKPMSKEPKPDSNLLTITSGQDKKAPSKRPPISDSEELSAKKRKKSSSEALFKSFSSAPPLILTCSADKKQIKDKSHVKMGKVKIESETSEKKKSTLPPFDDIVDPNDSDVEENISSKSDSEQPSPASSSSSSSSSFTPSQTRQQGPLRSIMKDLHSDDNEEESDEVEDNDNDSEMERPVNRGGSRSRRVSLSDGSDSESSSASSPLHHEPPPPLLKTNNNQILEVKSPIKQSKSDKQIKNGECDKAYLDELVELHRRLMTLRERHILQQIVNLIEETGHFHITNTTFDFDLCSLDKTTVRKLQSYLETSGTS
SIRT5 inh = inhibitors of human sirtuin-5 desuccinylase; actives 1.1% (n = 330,000); Q9NXA8; inhibition, % at 15 µM; Purified SirT5, succinyl-peptide AMC, trypsin-coupled fluorescence; in the data active means inhibition above about 15%
Numbers without * were called inactive.

O[C@H]1C[C@H](c2ccc(Cl)cc2)N(Cc2cccs2)C[C@@H]1n1cc(-c2ccc(F)cc2)nn1 was read as S100A4 MyoIIA -1.6, CaV13 FRET inh -3.3, DENV2 CPE rescue 5.3, AF4-AF9 inh 1.5 and SIRT5 inh -3.6.
For COc1cc(OC)cc(-c2c(C#Cc3ccsc3)c3cc(-c4ccc(OC)c(F)c4)ccc3n2C)c1 the results were S100A4 MyoIIA -9.2, CaV13 FRET inh -6.6, DENV2 CPE rescue 5.0 and AF4-AF9 inh 0.1.
Screening CCc1cc(Cn2nc(-c3ccccc3)cc2C(=O)NCc2ccc(C)cc2)on1 returned S100A4 MyoIIA 2.8, CaV13 FRET inh -9.8, DENV2 CPE rescue 111.4*, AF4-AF9 inh 0.8 and SIRT5 inh 1.0.
Screening C[C@H]1CN([C@@H](C)CO)C(=O)c2cccc(NC(=O)C3CCCCC3)c2O[C@@H]1CN(C)Cc1ccc(Oc2ccccc2)cc1 returned S100A4 MyoIIA -2.9, DENV2 CPE rescue 1.1, AF4-AF9 inh 1.6 and SIRT5 inh 2.2.
`O=C(COC(=O)c1cc(Cl)nc2ccccc12)c1ccc(Cl)cc1` gave S100A4 MyoIIA -6.2, CaV13 FRET inh -2.3, DENV2 CPE rescue 62.7*, AF4-AF9 inh 1.1 and SIRT5 inh 0.1.
CN(C)CC#Cc1ccc([C@@H]2[C@@H](CO)N3CCCCN(C(=O)C4CC4)C[C@@H]23)cc1 was read as S100A4 MyoIIA 4.9, DENV2 CPE rescue -8.1, AF4-AF9 inh -4.6 and SIRT5 inh 8.7.
`C[C@H](CO)N1C[C@H](C)[C@@H](CN(C)Cc2ccc(C(F)(F)F)cc2)Oc2ccc(NC(=O)CCCN(C)C)cc2C1=O` gave S100A4 MyoIIA 4.0, DENV2 CPE rescue 0.6, AF4-AF9 inh 7.5 and SIRT5 inh 1.4.
For C[C@@H](NC(=O)C[C@@H]1CC[C@@H]2[C@H](COC[C@H](O)CN2C(=O)Nc2ccccc2)O1)c1ccccc1 the results were S100A4 MyoIIA -1.4, DENV2 CPE rescue 0.9, AF4-AF9 inh -1.1 and SIRT5 inh 1.7.
For Cc1noc(C)c1CSc1nc2sc(C)c(C)c2c(=O)n1C1CCCC1 the results were S100A4 MyoIIA 1.8, CaV13 FRET inh -4.1 and SIRT5 inh 34.9*.
CCCCc1cn(C[C@H](Cc2ccccc2)NC(=O)N[C@H](CO)CCc2oc(C(C)=O)c(C(=O)OC)c2C(=O)OC)nn1 was read as S100A4 MyoIIA -31.0, DENV2 CPE rescue 22.0*, AF4-AF9 inh -7.1 and SIRT5 inh -11.5.
For Cc1ccc(S(=O)(=O)OCC(=O)Nc2ccc(C(=O)O)c(O)c2)cc1 the results were S100A4 MyoIIA -1.0, CaV13 FRET inh -2.9, DENV2 CPE rescue 3.5, AF4-AF9 inh -5.3 and SIRT5 inh 53.4*.
`OC[C@H]1O[C@@H]2O[C@H]3[C@H](O)[C@@H](O)[C@@H](O[C@H]4[C@H](O)[C@@H](O)[C@@H](O[C@H]5[C@H](O)[C@@H](O)[C@@H](O[C@H]6[C@H](O)[C@@H](O)[C@@H](O[C@H]7[C@H](O)[C@@H](O)[C@@H](O[C@H]1[C@H](O)[C@H]2O)O[C@@H]7CO)O[C@@H]6CO)O[C@@H]5CO)O[C@@H]4CO)O[C@@H]3CO` gave S100A4 MyoIIA -21.3, CaV13 FRET inh -4.6, DENV2 CPE rescue 5.6, AF4-AF9 inh -5.5 and SIRT5 inh -0.1.
`CCc1ccc(-c2cc(C)no2)cc1S(=O)(=O)Nc1cc(C)ccn1` gave S100A4 MyoIIA -3.6, CaV13 FRET inh -1.9, DENV2 CPE rescue -4.1, AF4-AF9 inh 1.4 and SIRT5 inh 31.7*.
`N#C[C@H]1[C@@H](c2ccccc2-c2ccccc2)[C@@H](CO)N1c1ncc(-c2ccccc2)s1` gave S100A4 MyoIIA -1.1, DENV2 CPE rescue 4.2, AF4-AF9 inh -1.1 and SIRT5 inh 24.0*.
Screening Cc1noc(C)c1S(=O)(=O)Nc1ccc2c(c1)C(=O)N([C@@H](C)CO)C[C@H](C)[C@H](CN(C)S(=O)(=O)c1cn(C)cn1)OCCCC[C@@H](C)O2 returned S100A4 MyoIIA -7.5, DENV2 CPE rescue -7.4, AF4-AF9 inh -2.5 and SIRT5 inh -1.7.
`O=C(C[C@H]1CC[C@H]2[C@@H](COC[C@H](O)CN2S(=O)(=O)c2ccccc2)O1)NCc1ccc(-c2ccccc2)cc1` gave S100A4 MyoIIA -6.3, DENV2 CPE rescue 1.6, AF4-AF9 inh 20.9 and SIRT5 inh -1.6.
C/C=C/c1ccc2c(c1)O[C@H](CN(C)Cc1ccccc1F)[C@H](C)CN([C@H](C)CO)S2(=O)=O was read as S100A4 MyoIIA -7.5, DENV2 CPE rescue 10.7, AF4-AF9 inh 11.4 and SIRT5 inh 13.0*.
C[C@@H]1CCCCO[C@H](CN(C)Cc2ccc(C(=O)O)cc2)[C@@H](C)CN([C@H](C)CO)C(=O)c2cc(NC(=O)Nc3cccc4ccccc34)ccc2O1 was read as S100A4 MyoIIA 2.6, DENV2 CPE rescue 9.2, AF4-AF9 inh -1.1 and SIRT5 inh -1.0.
`C[C@@H]1CN([C@H](C)CO)C(=O)c2cccc(NC(=O)c3ccncc3)c2O[C@H]1CN(C)CC1CCCCC1` gave S100A4 MyoIIA 1.3, DENV2 CPE rescue 10.8, AF4-AF9 inh 1.2 and SIRT5 inh -4.9.
Screening CN1C(=O)C(N=Nc2ccc([N+](=O)[O-])cc2)SC1=S (configuration not stated) returned S100A4 MyoIIA -1.1, CaV13 FRET inh -19.4, DENV2 CPE rescue -1.8, AF4-AF9 inh 43.8* and SIRT5 inh 0.3.
Screening C[C@H]1CN([C@@H](C)CO)C(=O)c2cccc(NC(=O)C3CCCCC3)c2O[C@H]1CN(C)Cc1ccc2c(c1)OCO2 returned S100A4 MyoIIA -26.3, DENV2 CPE rescue 22.9*, AF4-AF9 inh -0.8 and SIRT5 inh 1.8.
O=C(Nc1cc(F)ccc1F)N1CC(=O)N2[C@H](C1)[C@@H](c1ccc(C#CC3CCCCC3)cc1)[C@@H]2CO was read as S100A4 MyoIIA 4.0, DENV2 CPE rescue -1.3, AF4-AF9 inh 3.6 and SIRT5 inh 20.2*.
Screening COC(=O)c1cc2c(c3c4cc(F)ccc4n(S(=O)(=O)c4ccc(OC)cc4)c13)C(=O)N(Cc1ccccc1OC)C2 returned S100A4 MyoIIA 7.4, CaV13 FRET inh -4.6, DENV2 CPE rescue -6.1 and AF4-AF9 inh 0.8.
For COc1ccc(-c2nc(C#N)c(N3CCCCCC3)o2)cc1OC the results were S100A4 MyoIIA 13.8, CaV13 FRET inh -9.4, DENV2 CPE rescue 6.7, AF4-AF9 inh 27.3* and SIRT5 inh -53.7.
Screening CN(C)C(=O)c1cccc(-c2ccc3c(c2)[C@@H]2[C@@H](CCN2C(=O)c2ccc(F)cc2)[C@H](CO)N3C)c1 returned DENV2 CPE rescue 4.7.
For O=C(C[C@@H]1CC[C@@H]2[C@H](COC[C@@H](O)CN2S(=O)(=O)c2ccc(Cl)cc2)O1)NCCN1CCCC1 the results were S100A4 MyoIIA -2.2, DENV2 CPE rescue 27.2*, AF4-AF9 inh -5.8 and SIRT5 inh 1.8.
For Cc1ccccc1CN1C(=O)CN(S(C)(=O)=O)CC1(C)C(=O)NCc1ccccc1 (configuration not stated) the results were S100A4 MyoIIA -2.9, CaV13 FRET inh -15.3, DENV2 CPE rescue 22.3* and SIRT5 inh 4.0.

Screening data from PubChem.
